Compound activity (PubChem)
HTR5A ag – HTR5A agonists in luminescence cell assay, primary screen, counter-screen for OPRM1-OPRD1 heterodimer agonist project, full-deck HTS; activation, % at 9.3 µM; AID 504692, 2011; 5-hydroxytryptamine receptor 5A (Homo sapiens), P47898; cell-based; actives 0.61% (n = 340,000); in the data active means activation mostly above about 9.5%, no sharp cut-off; inactive means mostly below about 7.6%;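 further: 0% = cells with vehicle only and 100% = reference agonist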
MC4R antagonist – MC4R antagonists of cAMP signaling, primary screen, cell-based, TR-FRET, antagonist arm of biased-ligand search; actives 0.48% (n = 360,000); Melanocortin receptor 4 (Homo sapiens), P32245; MC4R-expressing cells, MTII-stimulated cAMP, LANCE TR-FRET; inhibition, % at 6.5 µM; AID 540295, 2011;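 active means inhibition above its plate's cutoff, the mean of tested wells on that plate plus 3 SD, cut at about 29% in these data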;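 further: 0% = Melanotan II alone and 100% = Melanotan II plus saturating MCL0020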
Target sequence (P32245 whole entry, looked up): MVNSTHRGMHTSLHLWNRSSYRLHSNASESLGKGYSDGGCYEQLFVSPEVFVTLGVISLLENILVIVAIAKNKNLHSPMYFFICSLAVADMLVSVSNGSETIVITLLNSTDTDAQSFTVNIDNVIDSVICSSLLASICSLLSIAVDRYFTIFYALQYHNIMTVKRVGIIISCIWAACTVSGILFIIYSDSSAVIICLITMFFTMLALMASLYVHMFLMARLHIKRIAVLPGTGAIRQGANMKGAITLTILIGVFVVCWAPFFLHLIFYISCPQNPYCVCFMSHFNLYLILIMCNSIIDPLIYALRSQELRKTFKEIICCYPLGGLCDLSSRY
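Assay system: U2OS-MC4R stable cell line; Also added: Melanotan II; Technique: Eu-cAMP/anti-cAMP TR-FRET, emission 671 nm; Times: 30-min compound, 1-h challenge, 1-h detection, room temperature.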
MC4R ag barr – MC4R agonists recruiting beta-arrestin, primary screen, cell-based, luminescence, agonist arm of biased-ligand search; AID 540308, 2011; U2OS MC4R beta-arrestin complementation; percent of melanotan II response, DMSO zero; activation, % at 8.9 µM; actives 0.98% (n = 360,000);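 active means activation above a per-plate cutoff, the mean activation of sample wells on that plate plus 3 SD, cut at about 8% in these data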
MOR-DOR inv ag – inverse agonists of MOR-DOR heterodimerization, primary screen, cell-based, luminescence; Mu-type opioid receptor (Homo sapiens) + Delta-type opioid receptor (Homo sapiens), …; cell-based MOR-DOR heterodimer luminescence, inverse agonism; inhibition, % at 9.3 µM; actives 0.21% (n = 340,000); AID 504357, 2011; in the data active means inhibition above about 22%, passing the limit was not always enough;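 further: 0% = cells with DMSO and 100% = wells without cells with DMSO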
HTR5A inv ag – HTR5A inverse agonists in luminescence cell assay, primary screen, counter-screen for OPRM1-OPRD1 heterodimer inverse agonist project, full-deck HTS. 5-hydroxytryptamine receptor 5A (Homo sapiens), P47898. HTR5A cell line, inverse agonism. inhibition, % at 9.3 µM. actives 0.083% (n = 340,000); in the data active means inhibition mostly above about 23%, no sharp cut-off; inactive means mostly below about 18%;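 further: 0% = cells with DMSO and 100% = no-cell wells with DMSO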
OPRM1-OPRD1 ag – agonists of OPRM1-OPRD1 heterodimerization, primary screen, cell-based, luminescence. Mu-type opioid receptor (Homo sapiens) + Delta-type opioid receptor (Homo sapiens), …. cells. activation, % at 9.3 µM. actives 0.3% (n = 340,000); in the data active means activation above about 18%;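 further: 0% = vehicle-treated cells and 100% = reference agonist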
MC4R barr conf – MC4R beta-arrestin agonists, retest, confirmation, cell-based, luminescence, U2OS | AID 602192, 2012 | U2OS MC4R beta-arrestin recruitment; scaled DMSO 0%, Melanotan II 100% | shares compounds with MC4R ag barr | actives 31% (n = 2,400) | activation, % at 8.9 µM;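 active means mean activation across replicates above the hit cutoff set in the earlier primary screen, cut at about 8% in these data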
MOR-DOR barr ag – agonists of MOR-DOR heterodimerization, counter-screen for MC4R biased agonist project, cell-based, luminescence; shares compounds with MC4R ag barr; U2OS PathHunter beta-arrestin, beta-gal luminescence; percent of deltorphin B response, DMSO zero; activation, % at 9.2 µM; actives 5.8% (n = 2,400); AID 602194, 2012;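 active means mean activation across replicates exceeds the hit threshold derived in the earlier primary screen, cut at about 18% in these data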;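 further: 100% = deltorphin B at 0.9 µM final and 0% = DMSO alone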
Starred values were filed as active, the others as inactive; · = no result given. Rows were chosen to be rich in hits. Some 2.4% of all compounds tested hit in one or more screens of this group.

SMILES	HTR5A ag	MC4R antagonist	MC4R ag barr	MOR-DOR inv ag	HTR5A inv ag	OPRM1-OPRD1 ag	MC4R barr conf	MOR-DOR barr ag
C[C@H](O)[C@@H]1CN2CCc3c([nH]c4ccccc34)[C@@H]2C[C@@H]1N(C)C(=O)NC1CCCCC1	·	9	0	·	·	·	·	·
C/C(=N\NC(=O)COc1cccc2ccccc12)c1cccs1	15	0	17*	-11	-36	2	17*	6
CCOC(=O)N/N=C\c1ccc(OC/C=C/c2ccccc2)cc1	0	2	11*	14	-7	-3	0	5
COc1ccc(Cc2nnc(NC(=O)Nc3ccccc3F)s2)cc1OC	4	-2	14*	-2	4	0	4	6
O=C(CNC(=O)C1CCCCC1)NCc1ccco1	3	3	0	6	-9	-1	·	·
O=C(O)c1nn(CCOc2ccc(Cl)cc2Cl)c(=O)c2ccccc12	6	0	18*	-10	-16	2	0	6
COc1ccc(C2CC(c3ccc(Cl)cc3Cl)Nc3nc(N)nn32)cc1 (stereo unspecified)	-6	14	7	2	17	0	·	·
Cc1ccc2nc(Cl)c(/C=N/Nc3nc(C)cc(C)n3)c(=O)n2c1	2	-57	-3	4	-5	-1	·	·
Cc1occc1C(=O)Nc1nnc(-c2cccs2)s1	-2	9	13*	2	12	0	4	10
CCCn1c(=S)[nH]c2cc(C(=O)N3CCc4ccccc4C3)ccc2c1=O	4	9	12*	-6	-12	1	-3	3
COc1cccc(-c2nc(NC3CCCC3)c3ccccc3n2)c1O	-3	21	0	-10	12	2	·	·
CCCCN1C(=O)Nc2ccccc2S1=O (stereo unspecified)	2	8	-2	5	-5	-1	·	·
CCCCC(=O)NNC(=O)N1c2ccccc2Sc2ccccc21	1	-4	-1	-13	-5	3	·	·
Cc1ccc(N2C(=O)CS/C2=N\C(=S)Nc2ccccc2)cc1	·	5	27*	·	·	·	2	9
COc1ccc(CNc2ncnc3sccc23)cc1OC	1	3	-1	2	-1	0	·	·
Cc1cccc(-c2nnc(SC(C)C(=O)N3CCOCC3)o2)c1 (stereo unspecified)	8	2	-3	9	6	-2	·	·
O=C(NNC(=O)c1ccc2ccccc2c1)c1ccc(Cl)c(Cl)c1	0	3	0	17	2	-4	·	·
Cc1cccc(NC(=S)N2CCCCCC2)c1C	2	8	-5	5	-8	-1	·	·
Cc1cc(/C=N/n2cnnc2)c(C)n1-c1ccc(OCc2ccc(Cl)cc2Cl)cc1	5	-17	14*	-11	-12	2	5	5
N#C/C(=C\c1ccc([N+](=O)[O-])o1)C(=O)Nc1ccc(F)cc1	6	13	12*	-51	-14	11	14*	14
O=C(O)/C=C/C(=O)N1CCN(c2ccccc2F)CC1	-2	-6	-2	15	16	-3	·	·
O=C(c1ccoc1)N1CCN(c2cc(-c3cccnc3)nc3cc(-c4cccc(Cl)c4)nn23)CC1	·	20	11*	·	·	·	0	3
O=C(COC(=O)c1ccccc1OC(F)F)Nc1ccc(N2CCCCC2)cc1	9	-2	11*	1	2	0	-1	4
COc1cccc(Nc2nc(-c3ccccc3O)nc3ccccc23)c1	4	9	17*	-10	-16	2	1	4
OC1(c2cccc(C(F)(F)F)c2)CCN(c2ncnc3c2[nH]c2ccccc23)CC1	12	6	11*	-5	-26	1	2	5
SMILES	HTR5A ag	MC4R antagonist	MC4R ag barr	MOR-DOR inv ag	HTR5A inv ag	OPRM1-OPRD1 ag	MC4R barr conf	MOR-DOR barr ag
S=C(Nc1cccc(Cl)c1)N1CCN(c2ccccn2)CC1	1	1	-1	1	-4	0	·	·
O=C(O)c1cc(-c2c[nH]c3ccccc23)nc2cc3ccccc3cc12	·	0	-1	·	·	·	·	·
Cc1cccc(NC(=O)c2cc(S(=O)(=O)N3CCc4ccccc43)cn2C)c1C	-1	5	11*	-4	-17	1	4	5
CCSc1ccc(-c2cc(NC=O)c3ncc(-c4cccc(C(=O)N(C)C)c4)n3c2)cc1	·	-8	10*	·	·	·	9.1*	2
O=C(C[n+]1cc(-c2ccc(Cl)cc2)n2c1CCC2)N1c2ccccc2Sc2ccccc21	5	1	-2	10	-17	-2	·	·
Cc1ccc(S(=O)(=O)N2CCN(S(=O)(=O)N3CCC(C)CC3)CC2)cc1C	4	-2	10*	10	-10	-2	4	3
N/C(=N\c1nc(CSc2nc3ccccc3s2)cc(=O)[nH]1)Nc1ccc(F)cc1	6	2	12*	3	-12	-1	1	3
COc1ccc(/C=C/C(=O)Nc2ccccc2)cc1OC	0	5	2	6	1	-1	·	·
COc1ccc(/C=C/C(=O)N(C)CC(=O)Nc2cccc(F)c2)cc1S(=O)(=O)N1CCCCC1	-4	0	-2	16	11	-3	·	·
CCCCOc1ccc(C(C)NC(=O)CCS(=O)(=O)Cc2ccccc2Cl)cc1 (stereo unspecified)	9	6	11*	-37	-13	7	3	4
Cc1ccc(CSc2nnc(SCC(=O)N/N=C/c3c[nH]c4ccccc34)s2)cc1	2	-8	12*	-86	-56	17	13*	18*
COc1ccc(OC)c(NC(=O)CSc2ccc(-c3cccnc3)nn2)c1	-1	9	-1	-2	2	0	·	·
C=CCN(C(=O)CCC(=O)Nc1cc(C)on1)C(C(=O)NC1CCCC1)c1ccc(OC)cc1OC (stereo unspecified)	-1	-1	-1	-8	4	1	·	·
